Consider twelve compounds from publication PMC9742164 (ChemMedChem, 2022).

Values after ≈ are worked out from the molar mass of the structure shown.

In experiment [1] the test system is E. coli ATCC 25922. Briefly: MIC broth microdilution. The format is cell-based. In general terms: Broth dilution looks for growth in wells or tubes with falling amounts of substance.
In experiment [2] the target is T1, E. coli DNA topoisomerase IV (Escherichia coli, UniProt P20083). Briefly: Gel-based DNA relaxation assay by topoisomerase IV. The format is biochemical. The conditions noted are these: for IC50: IC50 against E. coli topoisomerase IV, relaxation; for Inhibition of E. coli DNA topoisomerase IV: in words.
T1 sequence (P20083 whole entry): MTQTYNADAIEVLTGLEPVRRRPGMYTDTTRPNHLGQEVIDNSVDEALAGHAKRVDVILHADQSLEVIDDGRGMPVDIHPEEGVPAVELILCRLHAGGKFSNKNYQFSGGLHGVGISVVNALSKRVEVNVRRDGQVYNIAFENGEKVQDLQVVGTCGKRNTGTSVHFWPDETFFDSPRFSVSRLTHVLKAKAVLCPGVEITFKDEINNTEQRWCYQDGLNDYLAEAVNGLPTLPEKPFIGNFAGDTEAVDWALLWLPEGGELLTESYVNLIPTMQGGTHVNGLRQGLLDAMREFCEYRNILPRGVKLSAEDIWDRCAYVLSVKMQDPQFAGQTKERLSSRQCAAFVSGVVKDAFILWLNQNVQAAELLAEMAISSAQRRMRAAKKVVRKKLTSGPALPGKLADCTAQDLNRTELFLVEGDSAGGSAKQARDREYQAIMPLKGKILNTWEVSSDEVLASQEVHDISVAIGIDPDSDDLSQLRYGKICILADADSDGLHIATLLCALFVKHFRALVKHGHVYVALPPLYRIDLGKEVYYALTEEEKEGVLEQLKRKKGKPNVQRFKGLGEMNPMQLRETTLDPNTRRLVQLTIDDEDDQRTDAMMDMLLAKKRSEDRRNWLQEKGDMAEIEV
T1 sequence (P0AFI2 whole entry, further chain): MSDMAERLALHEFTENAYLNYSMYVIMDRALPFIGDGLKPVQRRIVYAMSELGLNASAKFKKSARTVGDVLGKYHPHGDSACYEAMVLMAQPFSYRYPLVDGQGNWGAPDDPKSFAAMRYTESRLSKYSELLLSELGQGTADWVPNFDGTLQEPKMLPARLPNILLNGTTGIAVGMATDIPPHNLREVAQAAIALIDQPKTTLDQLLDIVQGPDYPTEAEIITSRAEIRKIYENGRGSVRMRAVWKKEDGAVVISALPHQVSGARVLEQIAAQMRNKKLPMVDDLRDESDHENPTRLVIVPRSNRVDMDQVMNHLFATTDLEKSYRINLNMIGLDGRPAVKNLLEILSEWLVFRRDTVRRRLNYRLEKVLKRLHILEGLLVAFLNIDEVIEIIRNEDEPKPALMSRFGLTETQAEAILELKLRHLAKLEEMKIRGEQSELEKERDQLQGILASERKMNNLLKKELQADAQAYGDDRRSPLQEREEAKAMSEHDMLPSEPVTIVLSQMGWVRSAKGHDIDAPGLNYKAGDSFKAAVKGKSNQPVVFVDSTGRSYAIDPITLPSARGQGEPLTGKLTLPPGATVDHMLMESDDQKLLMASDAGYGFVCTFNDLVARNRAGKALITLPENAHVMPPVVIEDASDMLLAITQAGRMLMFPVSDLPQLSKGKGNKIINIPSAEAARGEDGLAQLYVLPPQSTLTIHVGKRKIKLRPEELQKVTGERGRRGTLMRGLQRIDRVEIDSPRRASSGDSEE
Experiment [3] has as its target T2, E. coli DNA gyrase (Escherichia coli, UniProt P0AES6). The experiment in a line: Gel-based DNA gyrase supercoiling inhibition assay. The conditions noted are these: for IC50: supercoiling; for Inhibition of E. coli DNA gyrase: polyphenol screen, in words. The format is biochemical.
Experiment [4] deals with S. aureus ATCC 14775. The experiment in a line: MIC broth microdilution. It counts as cell-based.
Experiment [5] deals with T1, E. coli DNA topoisomerase IV. Briefly: SDFQ-based DNA relaxation assay by topoisomerase IV. It counts as biochemical.
For experiment [6], the target named is T2, E. coli DNA gyrase. Briefly: SDFQ-based DNA gyrase supercoiling inhibition assay. The format is biochemical.
Experiment [7] deals with MRSA ATCC 33591. The experiment in a line: MIC broth microdilution. The format is cell-based, methicillin-resistant Staphylococcus aureus.
Experiment [8] has as its system B. subtilis ATCC 6633. Briefly: MIC broth microdilution. It counts as cell-based.
In experiment [9] the test system is E. coli imp BAS3023. The format is cell-based. The conditions noted are these: E. coli imp BAS3023 (imp4213 permeability mutation).
The target in experiment [10] is T1, E. coli DNA topoisomerase IV. Briefly: Topoisomerase IV ATPase linked assay. It counts as biochemical. The note with it: in words; 100 μM (Figure 4e). The gist of the method: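 Topoisomerase IV ATP hydrolysis was coupled to NADH oxidation via pyruvate kinase/lactate dehydrogenase, read at 340 nm, 37°C. Buffer: 10 mM Tris-HCl pH 7.5, 0.2 mM EDTA, 1 mM MgCl2, 1 mM DTT, 2% glycerol. Mix: relaxed pAB1, 0.8 mM phosphoenolpyruvate, 0.4 mM NADH. After 5 min preincubation, 2 mM ATP was added. Test compounds at 100 μM.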

The target in experiment [11] is T2, E. coli DNA gyrase. The experiment in a line: DNA gyrase ATPase linked assay. It counts as biochemical. A digest of the protocol: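 Pyruvate kinase/lactate dehydrogenase-coupled NADH assay at 37°C. Buffer: 10 mM Tris-HCl pH 7.5, 0.2 mM EDTA, 1 mM MgCl2, 1 mM DTT, 2% glycerol. Mix: 50 nM gyrase or GyrB, 200 ng relaxed pAB1, 0.8 mM phosphoenolpyruvate, 1.2 U PK, 1.7 U LDH, 0.4 mM NADH. After 5 min preincubation, 2 mM ATP started the reaction, read at A340. Double-reciprocal plot with or without test compound at 500 nM; single-point at 100 μM.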

Experiment [12] deals with human DNA topoisomerase IIα (Homo sapiens, UniProt P11388). Briefly: DNA relaxation assay by human DNA topoisomerase IIα. It counts as biochemical. The conditions noted are these: at 100 μM.
human DNA topoisomerase IIα, sequence (P11388 whole entry): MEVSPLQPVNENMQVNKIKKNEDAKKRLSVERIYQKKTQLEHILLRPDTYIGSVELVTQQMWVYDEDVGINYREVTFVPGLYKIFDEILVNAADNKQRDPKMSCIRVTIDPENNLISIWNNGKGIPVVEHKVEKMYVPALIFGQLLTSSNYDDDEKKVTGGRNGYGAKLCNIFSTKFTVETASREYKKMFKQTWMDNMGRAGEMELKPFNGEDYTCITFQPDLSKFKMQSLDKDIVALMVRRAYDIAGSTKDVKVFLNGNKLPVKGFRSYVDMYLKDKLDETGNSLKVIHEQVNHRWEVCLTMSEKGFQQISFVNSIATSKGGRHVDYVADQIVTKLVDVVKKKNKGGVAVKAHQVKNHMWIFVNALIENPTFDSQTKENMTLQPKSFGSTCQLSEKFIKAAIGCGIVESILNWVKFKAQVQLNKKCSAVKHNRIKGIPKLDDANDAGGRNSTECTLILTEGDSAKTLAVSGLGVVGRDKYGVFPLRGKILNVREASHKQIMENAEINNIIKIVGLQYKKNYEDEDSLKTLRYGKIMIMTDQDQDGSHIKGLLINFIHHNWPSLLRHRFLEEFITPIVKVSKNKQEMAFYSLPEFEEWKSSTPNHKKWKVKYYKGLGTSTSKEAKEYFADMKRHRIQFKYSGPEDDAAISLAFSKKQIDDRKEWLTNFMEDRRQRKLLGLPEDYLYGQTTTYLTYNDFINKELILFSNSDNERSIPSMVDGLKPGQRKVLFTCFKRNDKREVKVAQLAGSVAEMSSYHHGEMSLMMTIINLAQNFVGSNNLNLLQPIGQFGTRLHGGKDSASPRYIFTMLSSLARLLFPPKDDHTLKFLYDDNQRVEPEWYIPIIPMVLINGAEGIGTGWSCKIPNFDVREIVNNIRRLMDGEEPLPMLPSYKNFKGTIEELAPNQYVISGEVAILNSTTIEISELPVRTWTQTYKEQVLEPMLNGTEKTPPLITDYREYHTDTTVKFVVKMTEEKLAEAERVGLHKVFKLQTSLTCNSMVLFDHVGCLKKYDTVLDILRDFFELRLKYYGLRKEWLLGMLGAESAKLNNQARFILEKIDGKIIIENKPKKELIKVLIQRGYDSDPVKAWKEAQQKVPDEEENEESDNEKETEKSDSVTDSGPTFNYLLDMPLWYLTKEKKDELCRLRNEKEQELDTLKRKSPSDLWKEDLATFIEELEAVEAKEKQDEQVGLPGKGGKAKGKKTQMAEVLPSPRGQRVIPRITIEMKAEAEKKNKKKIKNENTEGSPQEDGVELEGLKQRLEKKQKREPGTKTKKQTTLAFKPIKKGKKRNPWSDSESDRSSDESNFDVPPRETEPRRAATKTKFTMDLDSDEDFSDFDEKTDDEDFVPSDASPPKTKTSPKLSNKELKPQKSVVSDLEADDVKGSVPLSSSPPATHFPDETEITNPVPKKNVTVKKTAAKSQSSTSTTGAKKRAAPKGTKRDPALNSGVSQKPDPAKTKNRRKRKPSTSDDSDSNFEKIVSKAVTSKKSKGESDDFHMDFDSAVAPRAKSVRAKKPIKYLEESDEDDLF
Experiment [13] deals with T2, E. coli DNA gyrase. Briefly: DNA gyrase-mediated DNA cleavage assay. The note with it: up to 200 μM digallic acid. It counts as biochemical. The gist of the method:
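Plasmid pBR322 (250 ng) and 20 nM E. coli gyrase were incubated in gyrase buffer with test compound (0–200 μM) at 37°C for 15 min. Then 0.2% SDS and 0.1 mg/mL proteinase K were added to trap cleavage complexes, with 30 min more at 37°C. […] Products ran on 1% agarose containing 0.5 μg/mL ethidium bromide.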

In experiment [14] the target is T3, human DNA topoisomerase I (Homo sapiens, UniProt P11387).
T3 sequence (P11387 1-765): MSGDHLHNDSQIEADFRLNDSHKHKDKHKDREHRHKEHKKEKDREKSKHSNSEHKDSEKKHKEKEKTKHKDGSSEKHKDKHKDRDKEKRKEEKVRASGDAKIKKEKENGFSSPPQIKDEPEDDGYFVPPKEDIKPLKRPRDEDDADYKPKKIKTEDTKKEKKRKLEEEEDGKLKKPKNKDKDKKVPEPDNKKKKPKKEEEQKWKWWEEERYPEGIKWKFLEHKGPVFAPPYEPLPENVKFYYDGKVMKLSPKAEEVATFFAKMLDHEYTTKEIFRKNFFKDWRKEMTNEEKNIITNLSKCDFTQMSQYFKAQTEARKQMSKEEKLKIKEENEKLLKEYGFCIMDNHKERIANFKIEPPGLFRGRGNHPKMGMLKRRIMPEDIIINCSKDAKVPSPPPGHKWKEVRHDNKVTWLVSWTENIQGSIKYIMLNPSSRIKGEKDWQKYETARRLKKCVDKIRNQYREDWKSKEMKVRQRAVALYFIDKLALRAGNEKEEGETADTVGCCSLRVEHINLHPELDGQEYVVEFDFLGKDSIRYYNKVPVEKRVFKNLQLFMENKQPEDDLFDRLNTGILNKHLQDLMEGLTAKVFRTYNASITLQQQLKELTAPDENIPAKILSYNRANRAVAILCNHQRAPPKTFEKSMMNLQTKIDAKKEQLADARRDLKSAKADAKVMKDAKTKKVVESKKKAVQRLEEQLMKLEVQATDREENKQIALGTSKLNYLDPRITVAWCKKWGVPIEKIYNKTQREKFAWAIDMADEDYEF
The experiment in a line: DNA relaxation assay by human DNA topoisomerase I. The format is biochemical. The note with it: at 100 μM.

The target in experiment [15] is T1, E. coli DNA topoisomerase IV. Briefly: DNA decatenation assay by topoisomerase IV. It counts as biochemical.
In experiment [16] the target is E. coli DNA topoisomerase I (Escherichia coli, UniProt P06612). Briefly: DNA relaxation assay by E. coli DNA topoisomerase I. It counts as biochemical. The conditions noted are these: at 100 μM.
E. coli DNA topoisomerase I, sequence (P06612 whole entry): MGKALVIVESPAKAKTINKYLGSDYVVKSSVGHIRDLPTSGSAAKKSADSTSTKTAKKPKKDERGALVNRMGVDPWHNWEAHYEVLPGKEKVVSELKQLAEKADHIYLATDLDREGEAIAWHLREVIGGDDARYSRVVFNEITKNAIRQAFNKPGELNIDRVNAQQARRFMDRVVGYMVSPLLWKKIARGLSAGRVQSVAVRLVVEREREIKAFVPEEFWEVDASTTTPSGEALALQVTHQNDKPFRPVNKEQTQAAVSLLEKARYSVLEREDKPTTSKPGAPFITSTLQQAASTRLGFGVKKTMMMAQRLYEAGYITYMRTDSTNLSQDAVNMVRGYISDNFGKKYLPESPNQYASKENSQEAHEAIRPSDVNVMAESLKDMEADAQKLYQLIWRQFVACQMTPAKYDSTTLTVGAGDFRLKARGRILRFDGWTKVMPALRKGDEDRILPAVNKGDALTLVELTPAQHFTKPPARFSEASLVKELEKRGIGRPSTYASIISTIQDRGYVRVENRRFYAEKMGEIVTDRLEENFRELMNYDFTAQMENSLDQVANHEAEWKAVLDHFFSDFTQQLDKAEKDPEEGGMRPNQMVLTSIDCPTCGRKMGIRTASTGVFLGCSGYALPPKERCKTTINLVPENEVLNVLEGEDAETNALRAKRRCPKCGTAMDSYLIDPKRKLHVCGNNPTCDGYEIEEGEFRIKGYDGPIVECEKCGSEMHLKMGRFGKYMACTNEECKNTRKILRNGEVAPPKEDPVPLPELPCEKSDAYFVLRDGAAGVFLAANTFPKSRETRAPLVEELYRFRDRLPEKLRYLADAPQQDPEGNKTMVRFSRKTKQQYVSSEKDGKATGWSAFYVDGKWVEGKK
Where [17] appears, read: IC50 against E. coli DNA gyrase, Gel-based.
[18] abbreviates: Staphylococcus aureus, ATCC14775.
The mark [19] stands for this setting: Staphylococcus aureus, ATCC33591|MRSA.

Usually MIC stands for the smallest concentration in the dilution series that meets the test's criterion for growth inhibition. As usually defined, the IC50 is the point on the concentration scale where inhibition reaches its midpoint. As a reminder, the Ki is a dissociation constant, usually derived from enzyme kinetics or from competition with a known ligand.

Turning to `CCCCCCCCCCCCOC(=O)c1cc(O)c(O)c(O)c1` [Dodecyl gallate, dodecyl gallate], the MIC in experiment [1] (Escherichia coli, ATCC25922) was more than 200 µM; in experiment [4] (setting [18]), 200 µM (≈ 67.7 µg/mL); in experiment [7] (setting [19]), 200 µM (≈ 67.7 µg/mL). Further, the IC50 came to 50 µM in experiment [2] (Gel-based), 15 µM in experiment [3] (setting [17]), 36.9 µM in [5] and 13.8 µM in experiment [6]. For the same compound, the “Inhibition of E. coli DNA topoisomerase IV” value in experiment [2] is reported as “strongly inhibit”.

Take `O=c1oc2c(O)c(O)cc3c(=O)oc4c(O)c(O)cc1c4c23` [ellagic acid, reference compound]: in experiment [3], the “Inhibition of E. coli DNA gyrase” value was “strongly inhibit”.

As for `O=C(O[C@@H]1Cc2c(O)cc(O)cc2O[C@@H]1c1cc(O)c(O)c(O)c1)c1cc(O)c(O)c(O)c1` [EGCG, epigallocatechin gallate, reference compound], in experiment [3], the “Inhibition of E. coli DNA gyrase” value is “strongly inhibit”.

In the case of `CO[C@@H]1[C@@H](OC(N)=O)[C@@H](O)[C@H](Oc2ccc3c(O)c(NC(=O)c4ccc(O)c(CC=C(C)C)c4)c(=O)oc3c2C)OC1(C)C` [Novobiocin, novobiocin, reference compound], the MIC in experiment [1] (Escherichia coli, ATCC25922) is 158 µM (≈ 96.5 µg/mL); in experiment [4] (setting [18]), less than 6.25 µM; in experiment [7] (setting [19]), less than 6.25 µM.

Regarding tannic acid, the IC50 in experiment [3] (read-out: IC50 against E. coli DNA gyrase, gel (Figure 1)) was found to be 1 µM.

Take `O=C(Oc1ccccc1)c1cc(O)c(O)c(O)c1` [Phenyl gallate, phenyl gallate]: the MIC in experiment [8] was more than 200 µM; in [1] (E. coli ATCC 25922), more than 200 µM; in experiment [4] (S. aureus ATCC 14775) it was 200 µM (≈ 49.2 µg/mL); in experiment [7] (MRSA ATCC 33591) it was 200 µM (≈ 49.2 µg/mL); in [9], more than 200 µM. Besides, the IC50 is more than 100 µM in experiment [3] (read-out: IC50 against E. coli DNA gyrase, Gel-based, gel-based); more than 100 µM in [5] (read-out: IC50 against E. coli topoisomerase IV, SDFQ, relaxation, SDFQ); more than 100 µM in experiment [6] (read-out: IC50 against E. coli DNA gyrase, SDFQ, supercoiling, SDFQ).

In the case of `O=C(Oc1ccc(-c2ccccc2)cc1)c1cc(O)c(O)c(O)c1` [Biphenyl gallate, biphenyl gallate], the MIC was 50 to 100 µM in experiment [8]; more than 200 µM in experiment [1] (E. coli ATCC 25922); 50 µM (≈ 16.1 µg/mL) in [4] (S. aureus ATCC 14775); 50 µM (≈ 16.1 µg/mL) in experiment [7] (MRSA ATCC 33591); 200 µM (≈ 64.5 µg/mL) in [9].

Consider `O=C(/C=C/c1ccc(O)c(O)c1)O[C@@H]1CC(O)(C(=O)O)C[C@@H](OC(=O)/C=C/c2ccc(O)c(O)c2)C1O` (stereo partly drawn) [3,5-dicaffeoylquinic acid, reference compound], for which the “Inhibition of E. coli DNA gyrase” value in experiment [3] is “strongly inhibit”.

For `CCCCOC(=O)c1cc(O)c(O)c(O)c1` [Butyl gallate, butyl gallate], the MIC in experiment [1] (Escherichia coli, ATCC25922) is more than 200 µM; in experiment [4] (setting [18]), more than 200 µM; in experiment [7] (setting [19]), more than 200 µM. Also, the IC50 in [2] (Gel-based), in experiment [3] (setting [17]), in experiment [5] and in experiment [6] was more than 100 µM in each case.

For `CCCCCCCCOC(=O)c1cc(O)c(O)c(O)c1` [Octyl gallate, octyl gallate], the MIC is more than 200 µM in experiment [1] (Escherichia coli, ATCC25922); 200 µM (≈ 56.5 µg/mL) in [4] (setting [18]); 100 µM (≈ 28.2 µg/mL) in experiment [7] (setting [19]). The IC50 in experiment [2] (Gel-based) was determined as 50 µM; in experiment [3] (setting [17]), 50 µM; in [5] it was 41.2 µM; in [6], 26 µM. The “Inhibition of E. coli DNA topoisomerase IV” value in [2] is listed as “strongly inhibit”.

Consider `O=C(O)c1cc(O)c(O)c(O)c1` [Gallic acid, gallic acid], for which the IC50 in experiment [2] (Gel-based) and in experiment [3] (setting [17]) was more than 500 µM throughout.

`O=C(O)c1cc(O)c(O)c(OC(=O)c2cc(O)c(O)c(O)c2)c1` [Digallic acid, digallic acid]: the MIC in experiment [1] (Escherichia coli, ATCC25922) is more than 200 µM; in experiment [4] (setting [18]), 200 µM (≈ 64.4 µg/mL); in experiment [7] (setting [19]), 200 µM (≈ 64.4 µg/mL). Besides, the IC50 in experiment [2] (Gel-based) is 8 µM; in [2], approximately 8 µM; in experiment [3] (setting [17]), 2 µM; in experiment [3] (IC50 against E. coli DNA gyrase, gel (Figure 1)), approximately 2 µM; in [5] it was 7.3 µM; in experiment [6], 1.9 µM. Also, the IC50 in experiment [15] was approximately 4 µM. The “Inhibition of ATPase activities of bacterial DNA topoisomerase IV” value in experiment [10] is “inhibit”. This compound registered a Ki in experiment [11] of 0.347 µM. Besides, the “Vmax of gyrase ATPase” value in experiment [11] (in the presence of 500 nM of digallic acid, without inhibitor 16.3 ± 2.5 nM/s) came out at 17.8 ± 5.0 nM/s. For the same compound, in [11] (in words, 100 μM (Figure 3d)), the “Inhibition of ATPase activities of E. coli DNA gyrase” value is given as “greatly inhibit”. The “Inhibition of human DNA topoisomerase IIα” value in experiment [12] is listed as “do not inhibit”. Besides, the “Gyrase poisoning (gyrase-mediated DNA cleavage)” value in experiment [13] is “not bacterial DNA gyrase poisons”. The “Inhibition of human DNA topoisomerase I” value in experiment [14] is reported as “do not inhibit”. Moreover, in experiment [16], the “Inhibition of E. coli DNA topoisomerase I” value was “do not inhibit”.
